Measured values as given in ChEMBL document CHEMBL1138609, “Amiloride derived inhibitors of acid-sensing ion channel-3 (ASIC3)” (Bioorg Med Chem Lett, 2009).
Active and inactive are the calls of the source. The calls are words filed in the database; no cut-off is given here.

Key:
[1] = target: T1, Acid-sensing ion channel 3 (Homo sapiens) (UniProt Q9UHC3); assay: Inhibition of ASIC3 assessed as inhibition of peak current at 1 uM by patch clamp electrophysiology relative to baseline
T1 sequence (whole entry): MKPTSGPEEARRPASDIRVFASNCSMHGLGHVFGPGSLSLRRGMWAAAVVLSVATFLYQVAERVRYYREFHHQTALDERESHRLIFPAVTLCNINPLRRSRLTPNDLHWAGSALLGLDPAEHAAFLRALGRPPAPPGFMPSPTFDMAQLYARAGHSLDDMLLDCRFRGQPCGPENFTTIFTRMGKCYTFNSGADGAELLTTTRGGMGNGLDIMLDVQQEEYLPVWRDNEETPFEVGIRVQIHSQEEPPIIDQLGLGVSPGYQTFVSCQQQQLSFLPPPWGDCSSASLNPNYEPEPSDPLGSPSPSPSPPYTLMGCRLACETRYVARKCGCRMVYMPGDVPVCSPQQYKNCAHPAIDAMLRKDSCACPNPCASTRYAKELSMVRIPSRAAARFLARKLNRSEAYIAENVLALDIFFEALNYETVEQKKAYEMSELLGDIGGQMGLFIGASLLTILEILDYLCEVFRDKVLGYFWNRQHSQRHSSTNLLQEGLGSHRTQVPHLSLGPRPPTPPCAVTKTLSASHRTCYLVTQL
Method in brief: (§1)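 Automated patch clamp on ASIC3 channels, used both for single-dose screening and for multi-dose follow-up. Extracellular solution: 150 NaCl, 5 KCl, 2 CaCl2, 1 MgCl2, 12 dextrose, with HEPES pH 7.4 or MES pH 5.5. Compound applied 120 s before acid. Peak current compared with vehicle or baseline peak; N = 3.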

[2] = target: T1, Acid-sensing ion channel 3 (Homo sapiens); assay: Inhibition of ASIC3 at 20 uM assessed as inhibition of peak current by patch clamp electrophysiology relative to baseline; method in brief: as §1
[3] = Drug level in Sprague-Dawley rat brain after 30 mins; assay type: ADME, tissue-based; conditions: read-out: Drug uptake
Method in brief: (§2)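 Rats from the CFA inflammatory pain study were sampled 30 min after dosing. Average concentrations were measured in plasma and in brain.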

Rattus norvegicus [4] = organism: Rattus norvegicus; assay: activity against Sprague-Dawley rat complete Freund's adjuvant-induced inflammatory pain model assessed as reversal of mechanical hypersensitivity after 30 mins
[5] = Plasma concentration in Sprague-Dawley rat after 30 mins; assay type: ADME, cell-free; method in brief: as §2
[6] = target: T2, Acid-sensing ion channel 3 (Homo sapiens, UniProt Q9UHC3); assay: Inhibition of ASIC3 assessed as inhibition of peak current by patch clamp electrophysiology; method in brief: as §1
T2 sequence (Q9UHC3 whole entry): T1 sequence (whole entry)

[7] = target: T3, Acid-sensing ion channel 3 (Rattus norvegicus, UniProt O35240); assay: Inhibition of rat ASIC3 assessed as inhibition of peak current by patch clamp electrophysiology; method in brief: as §1
T3 sequence (O35240 whole entry): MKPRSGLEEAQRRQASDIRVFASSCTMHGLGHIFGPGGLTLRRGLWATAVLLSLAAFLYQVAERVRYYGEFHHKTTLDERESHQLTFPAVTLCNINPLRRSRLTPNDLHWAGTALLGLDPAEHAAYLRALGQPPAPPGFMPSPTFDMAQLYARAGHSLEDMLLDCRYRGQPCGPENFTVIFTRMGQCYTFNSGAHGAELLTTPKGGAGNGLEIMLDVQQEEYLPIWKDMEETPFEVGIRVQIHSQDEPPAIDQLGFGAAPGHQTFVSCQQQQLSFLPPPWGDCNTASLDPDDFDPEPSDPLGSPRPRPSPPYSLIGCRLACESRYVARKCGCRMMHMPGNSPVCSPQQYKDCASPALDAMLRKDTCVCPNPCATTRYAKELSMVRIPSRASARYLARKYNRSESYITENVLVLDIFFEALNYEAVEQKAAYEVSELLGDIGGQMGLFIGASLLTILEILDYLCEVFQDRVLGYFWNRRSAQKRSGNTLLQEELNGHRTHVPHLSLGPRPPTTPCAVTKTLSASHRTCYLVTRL

Rattus norvegicus [8] = assay: activity against Sprague-Dawley rat complete Freund's adjuvant-induced inflammatory pain model assessed as reversal of mechanical hypersensitivity at 30 mg/kg, ip after 30 mins

| inhibition [1] [%] | inhibition [2] [%] | SMILES | further results |
| --- | --- | --- | --- |
| 21 | 92 | NC(N)=NC(=O)c1nc(Cl)c(NC2CCCCC2)nc1N | – |
| 21 | – | COc1nc(N)c(C(=O)N=C(N)N)nc1Cl | – |
| 46 | – | NC(N)=NC(=O)c1nc(Cl)c(NCCc2cccc(F)c2)nc1N | – |
| 28 | – | NC(N)=NC(=O)c1nc(Cl)c(Nc2cnc3ccccc3c2)nc1N | – |
| – | 51 | N=C(N)NC(=O)c1nc(Cl)c(N2CCCCCC2)nc1N | – |
| 21 | – | NC(N)=NC(=O)c1ncc(-c2cccc3ccccc23)nc1N | – |
| 11 | – | NC(N)=NC(=O)c1nc(Cl)c(Sc2ccccc2)nc1N | – |
| 12 | – | CSc1nc(N)c(C(=O)N=C(N)N)nc1Cl | – |
| – | 9 | NC(N)=NC(=O)c1nc(Cl)c(O)nc1N | – |
| 52 | 96 | NC(N)=NC(=O)c1nc(Cl)c(N2CCc3ccccc3C2)nc1N | – |
| 50 | – | NC(N)=NC(=O)c1nc(Cl)c(Nc2ccc(C(F)(F)F)cc2)nc1N | – |
| 16 | 78 | C=CCNc1nc(N)c(C(=O)N=C(N)N)nc1Cl | – |
| 72 | – | NC(N)=NC(=O)c1ncc(-c2cccc(-c3ccccc3)c2)nc1N | concentration at 0.5 h [3]: 79 nM; Activity (Rattus norvegicus [4]): Dose-dependent effect; concentration at 0.5 h [5]: 2900 nM; IC50 [6]: 490 nM; IC50 [7]: 950 nM; Activity (Rattus norvegicus [8]): Active |
| 27 | 93 | NC(N)=NC(=O)c1nc(Cl)c(NCc2ccc3ccccc3c2)nc1N | – |
| 62 | 98 | NC(N)=NC(=O)c1nc(Cl)c(Nc2ccc3ccccc3c2)nc1N | IC50 [6]: 510 nM |
| 28 | 96 | NC(N)=NC(=O)c1nc(Cl)c(NCC2CCCCC2)nc1N | – |
| – | 51 | CN1CCN(c2nc(N)c(C(=O)N=C(N)N)nc2Cl)CC1 | – |
| 46 | 94 | N=C(N)NC(=O)c1nc(Cl)c(NCCc2ccccc2)nc1N | – |
| 8 | – | NC(N)=NC(=O)c1ncc(-c2ccccc2-c2ccccc2)nc1N | – |
| 46 | 89 | NC(N)=NC(=O)c1nc(Cl)c(N2CCc3ccccc32)nc1N | – |

| inhibition [1] [%] | inhibition [2] [%] | SMILES | further results |
| --- | --- | --- | --- |
| – | 85 | NC(N)=NC(=O)c1nc(Cl)c(N2CCCCC2)nc1N | – |
| 29 | 90 | NC(N)=NC(=O)c1nc(Cl)c(NCc2cccc(F)c2)nc1N | – |
| 23 | 90 | NC(N)=NC(=O)c1nc(Cl)c(Oc2ccccc2)nc1N | – |
| 35 | – | NC(N)=NC(=O)c1ncc(-c2ccccc2)nc1N | – |
| – | 74 | NC(N)=NC(=O)c1nc(Cl)c(NCC(F)(F)F)nc1N | – |
| 33 | 91 | NC(N)=NC(=O)c1nc(Cl)c(Oc2ccc3ccccc3c2)nc1N | – |
| 4 | – | NC(N)=NC(=O)c1ncc(Cc2ccccc2)nc1N | – |
| 32 | 91 | CCCN(C)c1nc(N)c(C(=O)N=C(N)N)nc1Cl | – |
| 12 | – | NC(N)=NC(=O)c1nc(Cl)c(Sc2ccc3ccccc3c2)nc1N | – |
| – | 60 | NC(N)=NC(=O)c1nc(Cl)c(N2CCOCC2)nc1N | – |
| 44 | – | NC(N)=NC(=O)c1nc(Cl)c(NCC2CCc3ccccc3C2)nc1N (stereo unspecified) | – |
| 12 | 84 | NC(N)=NC(=O)c1nc(Cl)c(N2CCCC2)nc1N | – |
| 44 | 95 | NC(N)=NC(=O)c1nc(Cl)c(Nc2ccccc2)nc1N | – |
| – | 48 | CC(C)(C)Nc1nc(N)c(C(=O)N=C(N)N)nc1Cl | – |
| – | 57 | CN(c1nc(N)c(C(=O)N=C(N)N)nc1Cl)C1CCCCC1 | – |
| 24 | 91 | CCCNc1nc(N)c(C(=O)N=C(N)N)nc1Cl | – |
| 7 | – | NC(N)=NC(=O)c1ncc(-c2ccc(-c3ccccc3)cc2)nc1N | – |
| – | – | N=C(N)NC(=O)c1ncc(-c2cccc(-c3ccsc3)c2)nc1N | IC50 [6]: 640 nM |
| 47 | 94 | NC(N)=NC(=O)c1nc(Cl)c(Nc2cccc(Cl)c2)nc1N | – |
| 31 | 90 | NC(N)=NC(=O)c1nc(Cl)c(NCc2ccccc2Cl)nc1N | – |

| inhibition [1] [%] | inhibition [2] [%] | SMILES | further results |
| --- | --- | --- | --- |
| 6 | – | NC(N)=NC(=O)c1ncc(-c2ccc3ccccc3c2)nc1N | – |
| 34 | – | NC(N)=NC(=O)c1nc(Cl)c(NCCc2ccccc2F)nc1N | – |
| 32 | – | NC(N)=NC(=O)c1nc(Cl)c(Oc2ccc3cccnc3c2)nc1N | – |
| – | 25 | NC(N)=NC(=O)c1nc(Cl)c(Nc2ccccn2)nc1N | – |
| 23 | – | NC(N)=NC(=O)c1ncc(-c2ccsc2)nc1N | – |
| 26 | 92 | NC(N)=NC(=O)c1nc(Cl)c(NCc2ccccc2F)nc1N | – |
| 39 | 95 | Cc1cc(C)cc(-c2cnc(C(=O)N=C(N)N)c(N)n2)c1 | – |
| – | 78 | NC(N)=NC(=O)c1nc(Cl)c(NC2CC2)nc1N | – |
| 9 | – | NC(N)=NC(=O)c1nc(Cl)c(OCc2ccc3ccccc3c2)nc1N | – |
| 41 | – | NC(N)=NC(=O)c1nc(Cl)c(Nc2ccc3ncccc3c2)nc1N | – |
| 11 | – | NC(N)=NC(=O)c1nc(Cl)c(Oc2cc3ccccc3cn2)nc1N | – |
| 32 | – | NC(N)=NC(=O)c1nc(Cl)c(NCCc2ccc(F)cc2)nc1N | – |
| 46 | 97 | NC(N)=NC(=O)c1nc(Cl)c(NCc2ccc(Cl)cc2)nc1N | – |
| 37 | 91 | CN(C)c1nc(N)c(C(=O)NC(=N)N)nc1Cl | – |
| 30 | 82 | NC(N)=NC(=O)c1ncc(-c2cccc(-c3ccoc3)c2)nc1N | – |
| 58 | 90 | NC(N)=NC(=O)c1ncc(-c2cccc(-c3ccsc3)c2)nc1N | – |
| 34 | – | NC(N)=NC(=O)c1nc(Cl)c(Oc2ccc3ccccc3n2)nc1N | – |
| 14 | – | NC(N)=NC(=O)c1nc(Cl)c(Nc2ccncc2)nc1N | – |

| SMILES | inhibition [1] [%] | inhibition [2] [%] | further results |
| --- | --- | --- | --- |
| N=C(N)NC(=O)c1nc(Cl)c(N)nc1N [AMILORIDE] | 22 | 65 | IC50 [6]: 4400 nM |
